This note sets out measurements from ChEMBL document CHEMBL2440053, “New route to the 5-((arylthio- and heteroarylthio)methylene)-3-(2,2,2-trifluoroethyl)-furan-2(5H)-ones--key intermediates in the synthesis of 4-aminoquinoline γ-lactams as potent antimalarial compounds” (Bioorg Med Chem Lett, 2013).

Series [1] has as its system HUVEC. Nature of the series: Cytotoxicity against HUVEC up to 100 uM after 24 hrs by Tryptan Blue assay. The class given is cell-based. Conditions: human.
Series [2] deals with Plasmodium falciparum. Nature of the series: Antimalarial activity against chloroquine-resistant Plasmodium falciparum W2 after 48 to 72 hrs by SYBR green-1 assay. It counts as functional, organism-based. The essentials: (§1)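 P. falciparum culture tested in vitro on the CQ-sensitive 3D7 or CQ-resistant W2 clone. Each experiment was run twice, with wells in triplicate. IC50 in nM is the mean of at least two experiments.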

Series [3] relates to Plasmodium falciparum. Kind of series: Antimalarial activity against chloroquine-sensitive Plasmodium falciparum 3D7 after 48 to 72 hrs by SYBR green-1 assay. It counts as functional, organism-based. The essentials:
as §1

For series [4], the system named is HUVEC. Nature of the series: Cytotoxicity against HUVEC at 0.01 to 50 umol/L after 24 hrs by Tryptan Blue assay. It counts as cell-based. Conditions: human. The essentials: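 Human umbilical vein endothelial cells (HUVEC) were exposed to final concentrations from 0.01 up to 50 μM. Cytotoxicity was reported as an IC50 or as a minimum cytotoxic value extrapolated from the tested range.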

In series [5] the test system is Plasmodium falciparum. Nature of the series: Resistant index, ratio of IC50 for chloroquine-resistant Plasmodium falciparum W2 to IC50 for chloroquine-sensitive Plasmodium falciparum 3D7. It counts as functional.

pIC50: −log10 of the molar value. Bounds are passed on as bounds.

Regarding `CN(CCNc1ccnc2cc(Cl)ccc12)CCN1C(=O)C(CC(F)(F)F)=CC1(O)CSc1ccc(Br)cc1` (centres undefined), the Activity result in series [1] is given as “Non-toxic”. In addition, the pIC50 – broadly, the IC50 on a negative log10 scale, so that one unit is a factor of ten – in series [2] was 7.38; in series [3] it was 7.35.
Taken in the same sequence, the figures for `CN(CCNc1ccnc2cc(Cl)ccc12)CCN1C(=O)C(CC(F)(F)F)=CC1(O)CSc1ccc(Cl)cc1` (centres undefined) were “Non-toxic”, 7.24 and 7.26.
In the same order, the values of `CN(CCNc1ccnc2cc(Cl)ccc12)CCN1C(=O)C(CC(F)(F)F)=CC1(O)CSc1ccccc1` (centres undefined) are “Non-toxic”, 7.26 and 7.33.
As for `O=C1C(CC(F)(F)F)=CC(O)(CSc2ccccc2)N1CCNc1ccnc2cc(Cl)ccc12` (centres undefined), the Activity entry in series [4] was “Non-toxic”. The pIC50 in series [2] is 6.78; in series [3], 6.97. Moreover, the “Ratio IC50” value in series [5] was 1.56.
Taken in the same sequence, the figures for `COc1ccc(SCC2(O)C=C(CC(F)(F)F)C(=O)N2CCNc2ccnc3cc(Cl)ccc23)cc1` (centres undefined) were “Non-toxic”, 6.76, 7.00 and 1.71.
Taken in the same sequence, the figures for `O=C1C(CC(F)(F)F)=CC(O)(CSc2ccc(F)cc2)N1CCNc1ccnc2cc(Cl)ccc12` (centres undefined) were “Non-toxic”, 6.12, 6.52 and 2.49.
With `O=C1C(CC(F)(F)F)=CC(O)(CSc2ccccn2)N1CCNc1ccnc2cc(Cl)ccc12` (centres undefined), the Activity result in series [4] is “Non-toxic”. The pIC50 in series [2] was 6.66; in series [3] it was 6.75. Also, in series [5], the “Ratio IC50” value stood at 1.22.
Consider `O=C1C(CC(F)(F)F)=CC(O)(CSc2ccncc2)N1CCNc1ccnc2cc(Cl)ccc12` (centres undefined), for which the pIC50 in series [2] is 6.18; in series [3] it was 7.05. Moreover, the “Ratio IC50” value in series [5] is 7.48.
As for `O=C1C(CC(F)(F)F)=CC(O)(CSc2ncccn2)N1CCNc1ccnc2cc(Cl)ccc12` (centres undefined), in series [4], the Activity entry is “Non-toxic”. Further, the pIC50 was 6.34 in series [2] and 6.56 in series [3]. Also, the “Ratio IC50” value in series [5] was 1.65.
In the same order, the values of `O=C1C(CC(F)(F)F)=CC(O)(CSc2cccc[n+]2[O-])N1CCNc1ccnc2cc(Cl)ccc12` (centres undefined) are “Non-toxic”, 6.56, 6.62 and 1.13.
As to `Cn1cnnc1SCC1(O)C=C(CC(F)(F)F)C(=O)N1CCNc1ccnc2cc(Cl)ccc12` (centres undefined), the pIC50 in series [2] was less than 5.80; in series [3], 6.30. For the same compound, in series [5], the “Ratio IC50” value was more than 3.2.
